Assay results as given in ChEMBL document CHEMBL1629487, “Synthesis and in vitro antimicrobial evaluation of novel fluoroquinolone derivatives” (2010).
Converted amounts (≈) assume the structure as drawn.

Assays:
Bacillus subtilis = assay: Antimicrobial activity against Bacillus subtilis ATCC 11774 after 18 to 24 hrs by microbroth dilution method; format: functional
Method in brief: (§1)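 Bacteria were cultured in Mueller Hinton broth in 96-well microtiter plates, and the suspensions were added to MHB containing varying concentrations of test compound. Plates were incubated at 37 °C for 18–24 h, then read visually with a reading mirror and spectrophotometrically at 450 nm. MIC was taken as the lowest concentration giving complete suppression of visible growth.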

Streptococcus salivarius = assay: Antimicrobial activity against Streptococcus salivarius ATCC 13419 after 18 to 24 hrs by microbroth dilution method; format: functional; method in brief: as §1
Streptococcus mitis = assay: Antimicrobial activity against Streptococcus mitis ATCC 6249 after 18 to 24 hrs by microbroth dilution method; format: functional; method in brief: as §1
Shigella boydii = assay: Antimicrobial activity against Shigella boydii ATCC 9207 after 18 to 24 hrs by microbroth dilution method; format: functional; method in brief: as §1
Vibrio parahaemolyticus = assay: Antimicrobial activity against Vibrio parahaemolyticus ATCC 17802 after 18 to 24 hrs by microbroth dilution method; format: functional; method in brief: as §1
Proteus vulgaris = assay: Antimicrobial activity against Proteus vulgaris ATCC 49132 after 18 to 24 hrs by microbroth dilution method; format: functional; method in brief: as §1
Proteus mirabilis = assay: Antimicrobial activity against Proteus mirabilis ATCC 7002 after 18 to 24 hrs by microbroth dilution method; format: functional; method in brief: as §1
Klebsiella pneumoniae = assay: Antimicrobial activity against Klebsiella pneumoniae ATCC 10031 after 18 to 24 hrs by microbroth dilution method; format: functional; method in brief: as §1
Salmonella paratyphi = assay: Antimicrobial activity against Salmonella paratyphi A ATCC 9150 after 18 to 24 hrs by microbroth dilution method; format: functional, Salmonella enterica subsp. enterica serovar Paratyphi A; conditions: Salmonella enterica
Method in brief: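 Broth microdilution in 96-well plates; bacteria grown in Mueller Hinton broth with varying concentrations of test compound, incubated at 37 °C for 18–24 h. Plates read visually with a reading mirror and spectrophotometrically at 450 nm. MIC taken as lowest concentration giving complete suppression of visible growth.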

Staphylococcus aureus = assay: Antimicrobial activity against Staphylococcus aureus ATCC 11632 after 18 to 24 hrs by microbroth dilution method; format: functional; method in brief: as §1
Streptococcus sanguinis = assay: Antimicrobial activity against Streptococcus sanguinis ATCC 10556 after 18 to 24 hrs by microbroth dilution method; format: functional; method in brief: as §1
Candida albicans = assay: Antimicrobial activity against Candida albicans ATCC 90028 after 18 to 24 hrs by microbroth dilution method; format: functional
Method in brief: (§2)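 Fungal isolates were cultivated in Sabouraud's broth in 96-well microtiter plates, and the suspensions were added to SDB containing varying concentrations of test compound. Plates were incubated at 37 °C for 18–24 h, then read visually with a reading mirror and spectrophotometrically at 450 nm. MIC was taken as the lowest concentration completely suppressing visible growth.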

Cryptococcus neoformans = assay: Antimicrobial activity against Cryptococcus neoformans ATCC 14116 after 18 to 24 hrs by microbroth dilution method; format: functional; method in brief: as §2
Aeromonas hydrophila = assay: Antimicrobial activity against Aeromonas hydrophila ATCC 7966 after 18 to 24 hrs by microbroth dilution method; format: functional; method in brief: as §1
Vibrio alginolyticus = assay: Antimicrobial activity against Vibrio alginolyticus ATCC 17749 after 18 to 24 hrs by microbroth dilution method; format: functional; method in brief: as §1
Pseudomonas aeruginosa = assay: Antimicrobial activity against Pseudomonas aeruginosa ATCC 10145 after 18 to 24 hrs by microbroth dilution method; format: functional; method in brief: as §1

Compound	MIC (Bacillus subtilis)	MIC (Streptococcus salivarius)	MIC (Streptococcus mitis)	MIC (Shigella boydii)	MIC (Vibrio parahaemolyticus)	MIC (Proteus vulgaris)	MIC (Proteus mirabilis)	MIC (Klebsiella pneumoniae)	MIC (Salmonella paratyphi)	MIC (Staphylococcus aureus)	MIC (Streptococcus sanguinis)	MIC (Candida albicans)	MIC (Cryptococcus neoformans)	MIC (Aeromonas hydrophila)	MIC (Vibrio alginolyticus)	MIC (Pseudomonas aeruginosa)
CCn1cc(C(=O)O)c(=O)c2cc(F)c(N3CCN(c4ccccc4C#N)CC3)c(F)c21	1.5 µg/mL (≈ 3.42 µM)	2.5 µg/mL (≈ 5.7 µM)	1.5 µg/mL (≈ 3.42 µM)	2 µg/mL (≈ 4.56 µM)	1.5 µg/mL (≈ 3.42 µM)	1 µg/mL (≈ 2.28 µM)	2.5 µg/mL (≈ 5.7 µM)	1 µg/mL (≈ 2.28 µM)	1.5 µg/mL (≈ 3.42 µM)	–	–	–	–	–	–	–
CCn1cc(C(=O)O)c(=O)c2cc(F)c(N3CCN(c4ccc(F)cc4)CC3)c(F)c21	2.5 µg/mL (≈ 5.79 µM)	1.5 µg/mL (≈ 3.48 µM)	1.5 µg/mL (≈ 3.48 µM)	2 µg/mL (≈ 4.64 µM)	1.5 µg/mL (≈ 3.48 µM)	2.5 µg/mL (≈ 5.79 µM)	1.25 µg/mL (≈ 2.9 µM)	1.5 µg/mL (≈ 3.48 µM)	–	–	–	–	–	–	–	–
CCn1cc(C(=O)O)c(=O)c2cc(F)c(N3CCC(C)CC3)c(F)c21	5 µg/mL (≈ 14.3 µM)	2.5 µg/mL (≈ 7.14 µM)	1 µg/mL (≈ 2.85 µM)	–	1.5 µg/mL (≈ 4.28 µM)	1 µg/mL (≈ 2.85 µM)	2.5 µg/mL (≈ 7.14 µM)	1.5 µg/mL (≈ 4.28 µM)	–	–	–	–	–	–	–	–
CCn1cc(C(=O)O)c(=O)c2cc(F)c(N3CCC(CO)CC3)c(F)c21	1 µg/mL (≈ 2.73 µM)	1.25 µg/mL (≈ 3.41 µM)	2.5 µg/mL (≈ 6.82 µM)	0.5 µg/mL (≈ 1.36 µM)	1.25 µg/mL (≈ 3.41 µM)	1.25 µg/mL (≈ 3.41 µM)	1.25 µg/mL (≈ 3.41 µM)	2.5 µg/mL (≈ 6.82 µM)	5 µg/mL (≈ 13.6 µM)	1.25 µg/mL (≈ 3.41 µM)	2 µg/mL (≈ 5.46 µM)	183 µg/mL (≈ 500 µM)	4.19 µg/mL (≈ 11.4 µM)	1 µg/mL (≈ 2.73 µM)	1 µg/mL (≈ 2.73 µM)	1.5 µg/mL (≈ 4.09 µM)
CCn1cc(C(=O)O)c(=O)c2cc(F)c(N3CCC(Br)CC3)c(F)c21	2.5 µg/mL (≈ 6.02 µM)	2.5 µg/mL (≈ 6.02 µM)	1 µg/mL (≈ 2.41 µM)	1 µg/mL (≈ 2.41 µM)	5 µg/mL (≈ 12 µM)	2.5 µg/mL (≈ 6.02 µM)	5 µg/mL (≈ 12 µM)	5 µg/mL (≈ 12 µM)	–	5 µg/mL (≈ 12 µM)	–	415 µg/mL (≈ 999 µM)	1.03 µg/mL (≈ 2.48 µM)	1.5 µg/mL (≈ 3.61 µM)	–	–
CCn1cc(C(=O)O)c(=O)c2cc(F)c(N3CCN(c4ccccc4F)CC3)c(F)c21	1.25 µg/mL (≈ 2.9 µM)	1 µg/mL (≈ 2.32 µM)	1.5 µg/mL (≈ 3.48 µM)	2 µg/mL (≈ 4.64 µM)	1.5 µg/mL (≈ 3.48 µM)	2.5 µg/mL (≈ 5.79 µM)	5 µg/mL (≈ 11.6 µM)	1.5 µg/mL (≈ 3.48 µM)	–	–	–	–	–	1.5 µg/mL (≈ 3.48 µM)	–	–
CCn1cc(C(=O)O)c(=O)c2cc(F)c(N3CCN(c4cccc(Cl)c4Cl)CC3)c(F)c21	5 µg/mL (≈ 10.4 µM)	2.5 µg/mL (≈ 5.18 µM)	5 µg/mL (≈ 10.4 µM)	1 µg/mL (≈ 2.07 µM)	1.25 µg/mL (≈ 2.59 µM)	2.5 µg/mL (≈ 5.18 µM)	5 µg/mL (≈ 10.4 µM)	1.25 µg/mL (≈ 2.59 µM)	5 µg/mL (≈ 10.4 µM)	1 µg/mL (≈ 2.07 µM)	–	108 µg/mL (≈ 224 µM)	2.17 µg/mL (≈ 4.5 µM)	0.5 µg/mL (≈ 1.04 µM)	1 µg/mL (≈ 2.07 µM)	–
CCn1cc(C(=O)O)c(=O)c2cc(F)c(N3CCN(Cc4ccccc4)CC3)c(F)c21	–	2.5 µg/mL (≈ 5.85 µM)	1.5 µg/mL (≈ 3.51 µM)	1.5 µg/mL (≈ 3.51 µM)	1.5 µg/mL (≈ 3.51 µM)	–	1.5 µg/mL (≈ 3.51 µM)	1 µg/mL (≈ 2.34 µM)	1 µg/mL (≈ 2.34 µM)	–	–	–	–	1.5 µg/mL (≈ 3.51 µM)	–	–
CCn1cc(C(=O)O)c(=O)c2cc(F)c(N3CCC(NC)CC3)c(F)c21	1.25 µg/mL (≈ 3.42 µM)	2.5 µg/mL (≈ 6.84 µM)	2.5 µg/mL (≈ 6.84 µM)	1 µg/mL (≈ 2.74 µM)	0.5 µg/mL (≈ 1.37 µM)	1.25 µg/mL (≈ 3.42 µM)	1.25 µg/mL (≈ 3.42 µM)	5 µg/mL (≈ 13.7 µM)	5 µg/mL (≈ 13.7 µM)	2.5 µg/mL (≈ 6.84 µM)	2 µg/mL (≈ 5.47 µM)	–	1.82 µg/mL (≈ 4.98 µM)	2 µg/mL (≈ 5.47 µM)	2.5 µg/mL (≈ 6.84 µM)	1 µg/mL (≈ 2.74 µM)
CCn1cc(C(=O)O)c(=O)c2cc(F)c(N3CCN(c4ccccc4)CC3)c(F)c21	5 µg/mL (≈ 12.1 µM)	1 µg/mL (≈ 2.42 µM)	1.5 µg/mL (≈ 3.63 µM)	–	–	1.5 µg/mL (≈ 3.63 µM)	1.5 µg/mL (≈ 3.63 µM)	2 µg/mL (≈ 4.84 µM)	–	1 µg/mL (≈ 2.42 µM)	–	413 µg/mL (≈ 1000 µM)	–	–	–	–
O=C(O)c1cn(C2CC2)c2cc(N3CCNCC3)c(F)cc2c1=O [CIPROFLOXACIN]	1.5 µg/mL (≈ 4.53 µM)	1.5 µg/mL (≈ 4.53 µM)	2.5 µg/mL (≈ 7.54 µM)	2.5 µg/mL (≈ 7.54 µM)	8 µg/mL (≈ 24.1 µM)	3 µg/mL (≈ 9.05 µM)	6 µg/mL (≈ 18.1 µM)	1.5 µg/mL (≈ 4.53 µM)	4 µg/mL (≈ 12.1 µM)	1 µg/mL (≈ 3.02 µM)	4 µg/mL (≈ 12.1 µM)	–	–	3 µg/mL (≈ 9.05 µM)	2 µg/mL (≈ 6.04 µM)	–
CCn1cc(C(=O)O)c(=O)c2cc(F)c(N3CCC(N4CCCCC4)CC3)c(F)c21	–	2.5 µg/mL (≈ 5.96 µM)	2.5 µg/mL (≈ 5.96 µM)	1 µg/mL (≈ 2.38 µM)	2.5 µg/mL (≈ 5.96 µM)	1.25 µg/mL (≈ 2.98 µM)	1.25 µg/mL (≈ 2.98 µM)	2.5 µg/mL (≈ 5.96 µM)	1 µg/mL (≈ 2.38 µM)	2.5 µg/mL (≈ 5.96 µM)	–	–	–	0.5 µg/mL (≈ 1.19 µM)	–	–
CCn1cc(C(=O)O)c(=O)c2cc(F)c(N3CCNCC3)cc21 [NORFLOXACIN]	–	–	–	–	–	–	–	–	–	–	–	312 µg/mL (≈ 979 µM)	4.88 µg/mL (≈ 15.3 µM)	–	–	–
